ChEMBL document CHEMBL4229344 (Eur J Med Chem, 2018)
Calls of active or inactive are those of the source. No cut-off for these calls is given here.

How the values were obtained:
[1] = target: Insulin receptor (Homo sapiens) (UniProt P06213); test: Binding affinity to wild-type human partial length INSR (P997 to E1318 residues) expressed in mammalian expression system assessed as residual binding level at 1 uM by Kinomescan method relative to control
[2] = target: Protein kinase C eta type (Homo sapiens) (UniProt P24723); test: Binding affinity to wild-type human partial length PRKCH (S324 to P683 residues) expressed in bacterial expression system assessed as residual binding level at 1 uM by Kinomescan method relative to control
[3] = system: Epidermal growth factor receptor (Homo sapiens), P00533 [L858R]; test: Binding affinity to human partial length EGFR L858R mutant (R669 to V1011 residues) expressed in bacterial expression system assessed as residual binding level at 1 uM by Kinomescan method relative to control
Summary of the method: (§1)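 Kinome-wide single-concentration binding screen (KINOMEscan) at 1 μM against a panel of 468 purified kinases and mutants. Read-out is relative binding of each kinase compared with control. Selectivity across the panel was summarised as an S(10) score.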

[4] = system: Phosphatidylinositol 4,5-bisphosphate 3-kinase catalytic subunit alpha isoform (Homo sapiens), P42336 [I800L]; test: Binding affinity to human partial length PIK3CA I800L mutant (R108 to N1068 residues) expressed in mammalian expression system assessed as residual binding level at 1 uM by Kinomescan method relative to control; summary of the method: as §1
[5] = target: Transient receptor potential cation channel subfamily M member 6 (Homo sapiens) (UniProt Q9BX84); test: Binding affinity to wild-type human partial length TRPM6 (Q1723 to I1998 residues) expressed in mammalian expression system assessed as residual binding level at 1 uM by Kinomescan method relative to control
EOL1 [6] = test: Antitumor activity against human EOL-1 cells engrafted in ip dosed NOD-SCID mouse assessed as increase in mouse survival administered 3 weeks post cell inoculation; type: functional, organism-based
Summary of the method: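 Daily i.p. dosing started 3 weeks after inoculation at 7.5, 15 or 30 mg/kg/day. Mice monitored daily and euthanized when moribund or at hind-limb paralysis. Bone marrow cells, after red-cell lysis, stained with PE anti-HLA-ABC and counted by flow cytometry.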

[7] = target: 1-phosphatidylinositol 3-phosphate 5-kinase (Homo sapiens) (UniProt Q9Y2I7); test: Binding affinity to wild-type human partial length PIKFYVE (F1512 to C2098 residues) expressed in mammalian expression system assessed as residual binding level at 1 uM by Kinomescan method relative to control
Sequence of 1-phosphatidylinositol 3-phosphate 5-kinase (Homo sapiens) (Q9Y2I7 whole entry, the tested form may be a part): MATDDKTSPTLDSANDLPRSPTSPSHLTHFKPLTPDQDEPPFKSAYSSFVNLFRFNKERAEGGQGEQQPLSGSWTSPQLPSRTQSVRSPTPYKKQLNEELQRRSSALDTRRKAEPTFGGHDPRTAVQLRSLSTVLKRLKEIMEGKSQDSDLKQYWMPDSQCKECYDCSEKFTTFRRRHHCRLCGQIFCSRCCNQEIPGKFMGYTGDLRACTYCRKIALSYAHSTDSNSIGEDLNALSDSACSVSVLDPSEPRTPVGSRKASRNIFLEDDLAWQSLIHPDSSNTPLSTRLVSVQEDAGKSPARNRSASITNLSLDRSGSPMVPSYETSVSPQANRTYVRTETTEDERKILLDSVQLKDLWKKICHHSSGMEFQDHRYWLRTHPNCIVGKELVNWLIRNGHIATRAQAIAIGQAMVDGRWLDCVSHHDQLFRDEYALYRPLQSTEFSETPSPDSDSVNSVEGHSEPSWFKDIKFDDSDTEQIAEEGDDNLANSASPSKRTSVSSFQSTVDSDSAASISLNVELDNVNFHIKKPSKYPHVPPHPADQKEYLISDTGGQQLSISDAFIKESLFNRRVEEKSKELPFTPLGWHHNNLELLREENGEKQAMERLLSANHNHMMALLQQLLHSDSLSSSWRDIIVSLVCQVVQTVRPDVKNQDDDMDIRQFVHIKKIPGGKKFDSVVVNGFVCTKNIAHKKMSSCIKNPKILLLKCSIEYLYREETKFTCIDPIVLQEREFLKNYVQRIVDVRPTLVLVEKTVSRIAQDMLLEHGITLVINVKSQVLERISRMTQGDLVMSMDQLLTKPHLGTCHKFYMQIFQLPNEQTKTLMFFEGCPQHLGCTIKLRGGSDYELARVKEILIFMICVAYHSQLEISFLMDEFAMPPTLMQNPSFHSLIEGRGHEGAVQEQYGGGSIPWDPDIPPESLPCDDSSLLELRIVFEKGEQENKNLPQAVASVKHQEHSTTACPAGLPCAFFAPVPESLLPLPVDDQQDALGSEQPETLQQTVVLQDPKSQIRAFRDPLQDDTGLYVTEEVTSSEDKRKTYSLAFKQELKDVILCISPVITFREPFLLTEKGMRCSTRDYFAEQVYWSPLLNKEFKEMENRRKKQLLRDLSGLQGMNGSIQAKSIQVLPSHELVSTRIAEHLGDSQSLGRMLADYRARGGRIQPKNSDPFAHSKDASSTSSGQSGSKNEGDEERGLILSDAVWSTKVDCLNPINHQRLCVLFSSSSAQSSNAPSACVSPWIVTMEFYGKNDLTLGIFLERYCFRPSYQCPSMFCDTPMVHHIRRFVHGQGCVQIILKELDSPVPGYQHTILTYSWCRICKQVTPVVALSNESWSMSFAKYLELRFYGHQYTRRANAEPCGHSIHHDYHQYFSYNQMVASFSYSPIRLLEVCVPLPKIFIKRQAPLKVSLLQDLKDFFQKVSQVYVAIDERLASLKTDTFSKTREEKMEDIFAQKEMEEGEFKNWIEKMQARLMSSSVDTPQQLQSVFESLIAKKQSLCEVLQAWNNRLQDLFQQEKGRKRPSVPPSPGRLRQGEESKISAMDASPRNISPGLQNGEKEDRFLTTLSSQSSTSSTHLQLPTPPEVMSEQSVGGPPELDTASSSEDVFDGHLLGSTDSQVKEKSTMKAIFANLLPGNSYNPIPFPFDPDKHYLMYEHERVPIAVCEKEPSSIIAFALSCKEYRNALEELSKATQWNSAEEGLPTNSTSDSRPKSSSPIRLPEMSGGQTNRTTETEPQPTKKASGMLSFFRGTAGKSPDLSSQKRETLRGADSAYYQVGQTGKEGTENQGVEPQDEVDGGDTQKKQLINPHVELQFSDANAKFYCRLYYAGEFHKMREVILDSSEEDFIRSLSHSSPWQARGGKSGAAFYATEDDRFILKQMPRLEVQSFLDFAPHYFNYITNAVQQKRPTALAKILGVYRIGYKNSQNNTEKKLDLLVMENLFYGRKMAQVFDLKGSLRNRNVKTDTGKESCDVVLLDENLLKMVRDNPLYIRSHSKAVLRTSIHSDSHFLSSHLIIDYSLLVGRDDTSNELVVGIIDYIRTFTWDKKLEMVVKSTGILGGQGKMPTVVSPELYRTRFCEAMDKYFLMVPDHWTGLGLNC
Summary of the method: (§2)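 KINOMEscan competition binding against a panel of 468 purified kinases/mutants, compound tested at 1 μM; readout is relative binding activity versus control.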

[8] = target: Epithelial discoidin domain-containing receptor 1 (Homo sapiens, UniProt Q08345); test: Binding affinity to wild-type human partial length DDR1 (R565 to V876 residues) expressed in bacterial expression system assessed as residual binding level at 1 uM by Kinomescan method relative to control
Sequence of Epithelial discoidin domain-containing receptor 1 (Q08345 whole entry, the tested form may be a part): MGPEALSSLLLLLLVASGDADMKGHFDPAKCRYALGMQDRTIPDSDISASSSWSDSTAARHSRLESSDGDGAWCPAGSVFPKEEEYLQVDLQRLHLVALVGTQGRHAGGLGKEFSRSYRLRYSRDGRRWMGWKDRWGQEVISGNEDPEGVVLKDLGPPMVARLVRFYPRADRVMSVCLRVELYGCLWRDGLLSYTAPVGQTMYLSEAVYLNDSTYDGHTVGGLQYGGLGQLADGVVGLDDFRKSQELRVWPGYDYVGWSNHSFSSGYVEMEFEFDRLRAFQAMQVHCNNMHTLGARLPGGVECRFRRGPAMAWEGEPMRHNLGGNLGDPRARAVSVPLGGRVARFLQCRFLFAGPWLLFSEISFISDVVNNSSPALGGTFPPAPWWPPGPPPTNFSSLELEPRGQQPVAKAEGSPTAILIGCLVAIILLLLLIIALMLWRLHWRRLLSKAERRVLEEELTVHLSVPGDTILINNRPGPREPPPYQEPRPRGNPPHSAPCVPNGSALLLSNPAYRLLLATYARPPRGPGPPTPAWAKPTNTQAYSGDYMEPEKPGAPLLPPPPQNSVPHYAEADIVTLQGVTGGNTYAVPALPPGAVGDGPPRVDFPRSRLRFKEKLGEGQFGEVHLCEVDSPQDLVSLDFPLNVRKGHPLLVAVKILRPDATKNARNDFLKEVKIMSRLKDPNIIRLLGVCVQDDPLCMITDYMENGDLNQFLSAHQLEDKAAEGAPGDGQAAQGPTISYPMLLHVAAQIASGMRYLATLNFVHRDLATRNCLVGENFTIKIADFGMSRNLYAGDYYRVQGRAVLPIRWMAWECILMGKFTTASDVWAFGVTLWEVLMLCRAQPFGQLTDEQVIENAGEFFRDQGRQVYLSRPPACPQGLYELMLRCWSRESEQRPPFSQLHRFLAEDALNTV
Summary of the method: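 Kinome-wide competition binding screen against a panel of 468 purified kinases/mutants, with the test compound at a single concentration of 1 μM. Read-out is the relative binding activity of each kinase in the presence of compound.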

[9] = target: Serine/threonine-protein kinase tousled-like 2 (Homo sapiens) (UniProt Q86UE8); test: Binding affinity to wild-type human partial length TLK2 (E424 to N749 residues) expressed in bacterial expression system assessed as residual binding level at 1 uM by Kinomescan method relative to control
[10] = target: Platelet-derived growth factor receptor alpha (Homo sapiens, UniProt P16234); test: Inhibition of PDGFRalpha autophosphorylation at Y1018 residue in human EOL-1 cells up to 300 nM after 2 hrs by Western blot analysis; type: cell-based
Sequence of Platelet-derived growth factor receptor alpha (P16234 whole entry, the tested form may be a part): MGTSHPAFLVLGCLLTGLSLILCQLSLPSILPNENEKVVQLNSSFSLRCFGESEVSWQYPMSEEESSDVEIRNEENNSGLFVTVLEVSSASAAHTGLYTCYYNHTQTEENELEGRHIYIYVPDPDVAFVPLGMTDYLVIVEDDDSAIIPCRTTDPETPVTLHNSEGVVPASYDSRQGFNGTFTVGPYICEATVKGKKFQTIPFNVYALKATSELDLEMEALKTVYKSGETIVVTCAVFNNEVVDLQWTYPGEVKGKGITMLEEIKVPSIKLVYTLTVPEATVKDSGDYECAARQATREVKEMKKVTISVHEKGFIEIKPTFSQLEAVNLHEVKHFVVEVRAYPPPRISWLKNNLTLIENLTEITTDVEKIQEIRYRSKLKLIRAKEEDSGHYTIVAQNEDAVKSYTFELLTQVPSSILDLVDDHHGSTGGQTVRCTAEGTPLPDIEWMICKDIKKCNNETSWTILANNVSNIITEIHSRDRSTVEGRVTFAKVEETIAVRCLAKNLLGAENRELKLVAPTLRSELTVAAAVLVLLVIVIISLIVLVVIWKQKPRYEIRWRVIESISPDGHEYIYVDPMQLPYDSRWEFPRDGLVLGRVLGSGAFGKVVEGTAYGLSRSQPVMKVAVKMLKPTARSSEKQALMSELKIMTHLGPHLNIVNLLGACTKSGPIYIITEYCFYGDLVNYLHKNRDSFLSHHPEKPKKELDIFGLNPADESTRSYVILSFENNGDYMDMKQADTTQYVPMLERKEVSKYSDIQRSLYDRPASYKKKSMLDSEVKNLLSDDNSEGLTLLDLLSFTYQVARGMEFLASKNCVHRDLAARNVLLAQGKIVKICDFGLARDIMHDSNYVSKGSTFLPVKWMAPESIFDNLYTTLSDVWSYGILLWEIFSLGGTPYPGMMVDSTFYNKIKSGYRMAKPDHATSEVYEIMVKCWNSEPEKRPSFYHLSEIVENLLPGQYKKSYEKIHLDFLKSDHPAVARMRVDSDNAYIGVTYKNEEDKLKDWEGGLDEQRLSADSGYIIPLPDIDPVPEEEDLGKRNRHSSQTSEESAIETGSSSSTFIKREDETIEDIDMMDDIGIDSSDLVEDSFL

[11] = target: Calcium/calmodulin-dependent protein kinase type 1 (Homo sapiens) (UniProt Q14012); test: Binding affinity to wild-type human full length CAMK1 (M1 to L370 residues) expressed in bacterial expression system assessed as residual binding level at 1 uM by Kinomescan method relative to control
Summary of the method: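 Single-concentration (1 μM) competition-binding screen run by KINOMEscan against a panel of 468 purified kinases and mutants. The read-out is the relative binding activity of the test compound to each kinase.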

[12] = target: Tyrosine-protein kinase Blk (Homo sapiens) (UniProt P51451); test: Binding affinity to wild-type human partial length BLK (G211 to L503 residues) expressed in bacterial expression system assessed as residual binding level at 1 uM by Kinomescan method relative to control
Summary of the method: (§3)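 Single-concentration KINOMEscan (DiscoverX) binding screen at 1 μM against a panel of 468 purified kinases and mutants. The read-out is binding relative to control.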

[13] = target: Phosphatidylinositol 4-kinase beta (Homo sapiens) (UniProt Q9UBF8); test: Binding affinity to wild-type human full length PIK4CB (M1 to M828 residues) expressed in mammalian expression system assessed as residual binding level at 1 uM by Kinomescan method relative to control; summary of the method: as §3
[14] = target: Aurora kinase B (Homo sapiens) (UniProt Q96GD4); test: Binding affinity to wild-type human partial length AURKB (D25 to A303 residues) expressed in mammalian expression system assessed as residual binding level at 1 uM by Kinomescan method relative to control; summary of the method: as §3
[15] = target: Uncharacterized serine/threonine-protein kinase SBK3 (Homo sapiens) (UniProt P0C264); test: Binding affinity to wild-type human partial length SgK110 (L22 to R329 residues) expressed in bacterial expression system assessed as residual binding level at 1 uM by Kinomescan method relative to control; summary of the method: as §2
[16] = target: Phosphatidylinositol 3-kinase catalytic subunit type 3 (Homo sapiens) (UniProt Q8NEB9); test: Binding affinity to wild-type human partial length VPS34 (S282 to H879 residues) expressed in mammalian expression system assessed as residual binding level at 1 uM by Kinomescan method relative to control
EOL1 [17] = test: Antiproliferative activity against human EOL-1 cells after 72 hrs by CellTiter-Glo or CCK-8 assay; type: functional; settings: EOL1, 72 h
Summary of the method: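 Cells in RPMI 1640 with 10% FBS at 37 °C, 5% CO2, seeded at 1–3 × 10^4 cells/mL with serial compound dilutions for 72 h. Viability read by CellTiter-Glo luminescence or CCK-8 absorbance (450/655 nm), normalized to DMSO control.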

Homo sapiens = species: Homo sapiens; test: Selectivity index, ratio of IC50 for PDGFRbeta (unknown origin) by ADP-Glo kinase assay to IC50 for PDGFRalpha (unknown origin) by ADP-Glo kinase assay
[18] = target: Phosphatidylinositol 4,5-bisphosphate 3-kinase catalytic subunit alpha isoform (Homo sapiens) (UniProt P42336); test: Binding affinity to wild-type human partial length PIK3CA (R108 to N1068 residues) expressed in mammalian expression system assessed as residual binding level at 1 uM by Kinomescan method relative to control
[19] = target: Insulin-like growth factor 1 receptor (Homo sapiens) (UniProt P08069); test: Binding affinity to wild-type human partial length IGF1R (L972 to D1294 residues) expressed in bacterial expression system assessed as residual binding level at 1 uM by Kinomescan method relative to control
[20] = target: Serine/threonine-protein kinase ULK1 (Homo sapiens) (UniProt O75385); test: Binding affinity to wild-type human partial length ULK1 (M1 to T309 residues) expressed in mammalian expression system assessed as residual binding level at 1 uM by Kinomescan method relative to control
Sequence of Serine/threonine-protein kinase ULK1 (Homo sapiens) (O75385 whole entry, the tested form may be a part): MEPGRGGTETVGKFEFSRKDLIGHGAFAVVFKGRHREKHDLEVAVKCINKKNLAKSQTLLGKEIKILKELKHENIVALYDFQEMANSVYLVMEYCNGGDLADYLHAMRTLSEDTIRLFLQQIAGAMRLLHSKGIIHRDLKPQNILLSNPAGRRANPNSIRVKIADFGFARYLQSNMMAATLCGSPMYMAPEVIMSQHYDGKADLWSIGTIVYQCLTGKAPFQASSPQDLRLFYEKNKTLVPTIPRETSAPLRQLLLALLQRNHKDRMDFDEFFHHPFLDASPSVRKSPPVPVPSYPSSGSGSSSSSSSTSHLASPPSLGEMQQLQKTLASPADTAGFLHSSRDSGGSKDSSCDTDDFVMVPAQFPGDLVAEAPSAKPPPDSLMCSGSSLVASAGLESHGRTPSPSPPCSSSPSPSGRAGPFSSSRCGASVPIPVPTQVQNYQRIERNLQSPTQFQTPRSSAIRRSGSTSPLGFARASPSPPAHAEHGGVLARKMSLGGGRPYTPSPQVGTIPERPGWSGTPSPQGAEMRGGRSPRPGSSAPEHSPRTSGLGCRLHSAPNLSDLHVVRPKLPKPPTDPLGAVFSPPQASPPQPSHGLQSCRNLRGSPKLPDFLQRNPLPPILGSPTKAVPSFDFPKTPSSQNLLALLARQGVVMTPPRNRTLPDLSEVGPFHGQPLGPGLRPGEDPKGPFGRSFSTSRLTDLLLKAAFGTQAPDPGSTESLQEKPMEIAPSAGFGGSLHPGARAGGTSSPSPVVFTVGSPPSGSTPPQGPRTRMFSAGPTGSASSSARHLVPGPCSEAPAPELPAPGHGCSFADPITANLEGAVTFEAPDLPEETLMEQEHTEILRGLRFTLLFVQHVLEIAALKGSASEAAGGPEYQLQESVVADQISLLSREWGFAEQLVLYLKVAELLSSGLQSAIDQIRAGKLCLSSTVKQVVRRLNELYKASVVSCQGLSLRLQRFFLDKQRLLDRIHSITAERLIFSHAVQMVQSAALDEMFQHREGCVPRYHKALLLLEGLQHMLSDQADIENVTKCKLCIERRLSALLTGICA

In the case of Cc1ccc(NC(=O)c2ccc(CN(CCN(C)C)C(=O)c3cccnc3)cc2)cc1Nc1nccc(-c2cccnc2)n1, the Activity [1] was 100%, the Activity [2] was 86% and the Activity [3] was 100%. The Activity [4] was 79%, the Activity [5] was 100% and the Activity (EOL1 [6]) was “Dose-dependent effect”. For the same compound, the Activity [7] was 91%, the Activity [8] was 3.9% and the Activity [9] was 95%. The inhibition [10] was “Active”, the Activity [11] was 81% and the Activity [12] was 95%. For the same compound, the Activity [13] was 100%, the Activity [14] was 93% and the Activity [15] was 72%. For the same compound, the Activity [16] was 100%, the GI50 (EOL1 [17]) was < 1 nM and the Ratio IC50 (Homo sapiens) was 46. The Activity [18] was 100%, the Activity [19] was 95% and the Activity [20] was 100%.
